Measured values from PubChem BioAssay AID652286 (Sanford-Burnham Center for Chemical Genomics, 2013).
Several values for one entry are separate records, joined by “and”; a condition that tells them apart may be missing. Identical values can stand only once. Activity calls are given as the source filed them.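 The calls were made as follows: active = compounds halving thioesterase enzyme activity at 20 µM or lower; inactive = the rest.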

Molecular target: Fatty acid synthase (Homo sapiens) (UniProt P49327)
Experiment: inhibition of FAS-TE enzyme activity – biochemical, kinetic fluorescence, OMFH substrate, round 2, powder samples, SAR follow-up (AID 652286)
Settings: recombinant FAS-TE, OMFH fluorogenic substrate
In short: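 Test system: FAS thioesterase domain enzyme / Buffer or medium: 100 mM Tris-HCl pH 7.5, 50 mM NaCl, 500 mM sarcosine, TCEP, Brij35 / Times: kinetic reads every 10 min at room temperature / Doses: concentration series with 5.5% DMSO / Reagent: fluorogenic OMFH substrate, 60 µM in 2x stock solution / Signal: fluorescence at 480/540 nm, kinetic mode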

Fatty acid synthase (Homo sapiens), sequence (P49327 whole entry, looked up): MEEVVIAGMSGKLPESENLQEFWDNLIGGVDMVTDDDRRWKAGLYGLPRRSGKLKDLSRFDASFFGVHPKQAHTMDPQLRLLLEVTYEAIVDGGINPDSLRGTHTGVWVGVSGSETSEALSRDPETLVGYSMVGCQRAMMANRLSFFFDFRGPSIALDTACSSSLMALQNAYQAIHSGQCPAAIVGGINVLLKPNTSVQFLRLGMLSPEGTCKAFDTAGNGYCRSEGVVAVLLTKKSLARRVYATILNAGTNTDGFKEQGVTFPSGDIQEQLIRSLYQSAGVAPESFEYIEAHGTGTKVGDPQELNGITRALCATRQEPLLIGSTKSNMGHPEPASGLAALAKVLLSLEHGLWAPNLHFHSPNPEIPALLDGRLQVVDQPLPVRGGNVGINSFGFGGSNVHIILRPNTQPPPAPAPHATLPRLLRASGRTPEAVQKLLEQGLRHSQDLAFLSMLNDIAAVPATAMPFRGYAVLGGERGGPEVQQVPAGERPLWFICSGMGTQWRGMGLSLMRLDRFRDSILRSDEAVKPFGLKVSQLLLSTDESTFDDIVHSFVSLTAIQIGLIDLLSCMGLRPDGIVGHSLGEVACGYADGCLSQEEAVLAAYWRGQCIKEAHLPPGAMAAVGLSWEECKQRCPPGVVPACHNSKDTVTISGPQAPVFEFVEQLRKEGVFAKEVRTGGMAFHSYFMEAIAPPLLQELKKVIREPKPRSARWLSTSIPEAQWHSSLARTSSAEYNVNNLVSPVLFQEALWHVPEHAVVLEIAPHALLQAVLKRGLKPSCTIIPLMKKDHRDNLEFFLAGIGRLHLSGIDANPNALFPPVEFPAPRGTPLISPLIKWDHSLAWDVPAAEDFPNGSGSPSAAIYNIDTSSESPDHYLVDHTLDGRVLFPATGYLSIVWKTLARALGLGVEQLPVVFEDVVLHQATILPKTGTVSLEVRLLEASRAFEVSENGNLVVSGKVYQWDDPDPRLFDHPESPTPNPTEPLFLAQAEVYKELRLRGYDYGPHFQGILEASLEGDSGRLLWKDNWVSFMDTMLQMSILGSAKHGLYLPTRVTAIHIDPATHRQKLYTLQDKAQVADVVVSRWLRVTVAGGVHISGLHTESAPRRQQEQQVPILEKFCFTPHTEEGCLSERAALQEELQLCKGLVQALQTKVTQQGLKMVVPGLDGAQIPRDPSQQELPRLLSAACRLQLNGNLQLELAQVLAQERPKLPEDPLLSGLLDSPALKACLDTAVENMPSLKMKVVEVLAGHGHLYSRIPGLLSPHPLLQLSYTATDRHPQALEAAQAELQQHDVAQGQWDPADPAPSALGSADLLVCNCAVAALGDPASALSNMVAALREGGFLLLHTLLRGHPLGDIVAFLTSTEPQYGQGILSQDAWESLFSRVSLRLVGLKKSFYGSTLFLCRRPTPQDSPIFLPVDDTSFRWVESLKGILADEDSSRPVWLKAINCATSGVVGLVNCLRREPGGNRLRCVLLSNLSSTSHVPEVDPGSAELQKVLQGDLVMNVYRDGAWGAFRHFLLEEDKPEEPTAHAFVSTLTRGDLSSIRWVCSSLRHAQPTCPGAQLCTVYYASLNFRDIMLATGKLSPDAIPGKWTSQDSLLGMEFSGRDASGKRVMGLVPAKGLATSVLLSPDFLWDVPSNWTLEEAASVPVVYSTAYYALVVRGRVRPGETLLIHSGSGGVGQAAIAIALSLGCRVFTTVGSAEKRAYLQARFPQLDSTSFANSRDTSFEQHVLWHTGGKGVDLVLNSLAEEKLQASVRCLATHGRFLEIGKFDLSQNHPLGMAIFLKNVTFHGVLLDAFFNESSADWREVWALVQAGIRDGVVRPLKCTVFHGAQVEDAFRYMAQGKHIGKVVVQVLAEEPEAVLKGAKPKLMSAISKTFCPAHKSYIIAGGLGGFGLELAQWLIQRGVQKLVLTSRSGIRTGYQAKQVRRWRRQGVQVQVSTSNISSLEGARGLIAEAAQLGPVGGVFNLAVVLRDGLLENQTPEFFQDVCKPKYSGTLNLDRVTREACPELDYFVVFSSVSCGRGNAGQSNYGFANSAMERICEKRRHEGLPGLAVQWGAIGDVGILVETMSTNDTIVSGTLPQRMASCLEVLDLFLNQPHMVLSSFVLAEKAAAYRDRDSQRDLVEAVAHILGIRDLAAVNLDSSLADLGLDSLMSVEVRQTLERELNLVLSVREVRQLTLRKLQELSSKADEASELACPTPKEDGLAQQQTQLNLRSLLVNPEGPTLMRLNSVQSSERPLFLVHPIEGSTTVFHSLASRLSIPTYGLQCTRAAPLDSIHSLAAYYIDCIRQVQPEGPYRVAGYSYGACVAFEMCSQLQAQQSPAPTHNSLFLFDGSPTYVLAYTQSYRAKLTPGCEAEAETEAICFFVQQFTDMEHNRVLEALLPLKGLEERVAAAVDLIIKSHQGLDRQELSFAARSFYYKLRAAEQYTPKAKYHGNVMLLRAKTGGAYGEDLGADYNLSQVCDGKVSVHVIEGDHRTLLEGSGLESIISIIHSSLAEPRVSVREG

Row | SMILES | IC50
1 | CCCCCCC(=O)Nc1nc(-c2ccc(S(=O)(=O)N(CC)CC)cc2)cs1 | 1400 nM
2 | CCCCCCC(=O)Nc1nc(-c2ccc(S(=O)(=O)N3CCC(C)CC3)cc2)cs1 | 5850 nM
3 | CCCCC(=O)Nc1nc(-c2ccc(S(=O)(=O)N3CCOCC3)cc2)cs1 | 201 nM
4 | CCCCCC(=O)Nc1nc(-c2ccc(S(=O)(=O)N3CCC(C)CC3)cc2)cs1 | 762 nM
5 | CCC(CC)C(=O)Nc1nc(-c2ccc(S(=O)(=O)N3CCC(C)CC3)cc2)cs1 | 1820 nM
6 | CCCCCCC(=O)Nc1nc(-c2ccc(S(=O)(=O)N3CCCC3)cc2)cs1 | 874 nM
7 | CN(Cc1ccc(C(C)(C)C)cc1)C(=O)Cc1ccc(S(=O)(=O)N2CCOCC2)s1 | 365 nM
8 | CCC(C)C(=O)Nc1nc(-c2ccc(S(=O)(=O)N3CCC(C)CC3)cc2)cs1 (stereo not drawn) | 405 nM
9 | CCCCCCCCCCC[C@H](C[C@@H]1OC(=O)[C@H]1CCCCCC)OC(=O)[C@@H](NC=O)C(C)C | 122 nM
10 | CCC(C)C(=O)Nc1nc(-c2ccc(S(=O)(=O)N3CCCC3)cc2)cs1 (stereo not drawn) | 141 nM
11 | CCCCCC(=O)Nc1nc(-c2ccc(S(=O)(=O)N(CC)CC)cc2)cs1 | 190 nM
12 | CCCCCC(=O)Nc1nc(-c2ccc(S(=O)(=O)N3CCCC3)cc2)cs1 | 137 nM
13 | CCC(C)C(=O)Nc1nc(-c2ccc(S(=O)(=O)N(CC)CC)cc2)cs1 (stereo not drawn) | 1060 nM and 152 nM
14 | CCCCCCC(=O)Nc1nc(-c2ccc(S(=O)(=O)N3CCCCC3C)cc2)cs1 (stereo not drawn) | 4430 nM
15 | CCC(CC)C(=O)Nc1nc(-c2ccc(S(=O)(=O)N(CC)CC)cc2)cs1 | 343 nM
16 | Cn1c(SCC(=O)Nc2ncc(C(F)(F)F)cc2Cl)nnc1-c1ccc(Cl)cc1 | 682 nM
17 | CCC(CC)C(=O)Nc1nc(-c2ccc(S(=O)(=O)N3CCCC3)cc2)cs1 | 254 nM
18 | CC(C)CC(=O)Nc1nc(-c2ccc(S(=O)(=O)N3CCC(C)CC3)cc2)cs1 | inactive
19 | CCCCC(=O)Nc1nc(-c2ccc(S(=O)(=O)N3CCCCC3C)cc2)cs1 (stereo not drawn) | 358 nM
20 | CC(C)CC(=O)Nc1nc(-c2ccc(S(=O)(=O)N3CCCC3)cc2)cs1 | 1640 nM
21 | CC1CCN(S(=O)(=O)c2ccc(-c3csc(NC(=O)C(C)C)n3)cc2)CC1 | 489 nM
22 | CCCCCC(=O)Nc1nc(-c2ccc(S(=O)(=O)N3CCCCC3C)cc2)cs1 (stereo not drawn) | 552 nM
23 | CCC(C)C(=O)Nc1nc(-c2ccc(S(=O)(=O)N3CCCCC3C)cc2)cs1 (stereo not drawn) | 278 nM
